The source of these data is paper PMC8359128 (ACS Omega, 2021).

Assay [1] addresses T1, human CB1 receptor (Homo sapiens, UniProt P21554). Kind of assay: Competitive radioligand. Type of assay: binding. The note with it: for inhibition at 10 µM: read-out: % displacement at 10 μM CB1.
The target of assay [2] is T2, human CB2 receptor (Homo sapiens, UniProt P34972). As to the kind of experiment: Competitive radioligand. Type of assay: binding. The note with it: for inhibition at 10 µM: read-out: % displacement at 10 μM CB2.
T2 sequence (P34972 whole entry): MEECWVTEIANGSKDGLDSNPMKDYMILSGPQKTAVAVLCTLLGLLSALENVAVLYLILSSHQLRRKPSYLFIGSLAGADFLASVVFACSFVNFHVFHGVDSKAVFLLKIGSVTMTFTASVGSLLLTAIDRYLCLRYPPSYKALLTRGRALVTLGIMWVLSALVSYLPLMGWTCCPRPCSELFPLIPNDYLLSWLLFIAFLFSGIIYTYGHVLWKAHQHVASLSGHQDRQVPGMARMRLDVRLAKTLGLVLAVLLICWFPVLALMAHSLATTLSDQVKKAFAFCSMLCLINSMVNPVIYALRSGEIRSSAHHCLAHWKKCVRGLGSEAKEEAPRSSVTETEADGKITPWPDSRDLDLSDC
Assay [3] concerns the target T1, human CB1 receptor. Kind of assay: [35S]-GTPγS functional assay, CB1. Format: biochemical. Particulars: for functional behavior at CB1: GTPγS. A digest of the protocol: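 Membranes (20 µg) from HEK293 cells stably expressing human CB1, incubated with 0.5 nM [35S]-GTPγS, 30 µM GDP and test compound in 50 mM Tris-HCl, 150 mM NaCl, 9 mM MgCl2, 0.2 mM EGTA, 1.4 mg/mL BSA, pH 7.4. Incubation 2 h, 37 °C, gentle shaking. […] Filtration, scintillation counting. Duplicates; EC50 by nonlinear regression.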

Assay [4] deals with T2, human CB2 receptor. As to the kind of experiment: [35S]-GTPγS functional assay, CB2. Particulars: for functional behavior at CB2: GTPγS. Format: biochemical.
For assay [5] the following is noted: (−)-trans vs (+)-trans isomer; cited from earlier work.
Where [6] appears, read: IC50 CB2 displacement (bound given in text).
[7] abbreviates: IC50 ± SEM CB2, competitive radioligand binding, triplicate.

Bounds are passed on as bounds.

T1 sequence (P21554 whole entry): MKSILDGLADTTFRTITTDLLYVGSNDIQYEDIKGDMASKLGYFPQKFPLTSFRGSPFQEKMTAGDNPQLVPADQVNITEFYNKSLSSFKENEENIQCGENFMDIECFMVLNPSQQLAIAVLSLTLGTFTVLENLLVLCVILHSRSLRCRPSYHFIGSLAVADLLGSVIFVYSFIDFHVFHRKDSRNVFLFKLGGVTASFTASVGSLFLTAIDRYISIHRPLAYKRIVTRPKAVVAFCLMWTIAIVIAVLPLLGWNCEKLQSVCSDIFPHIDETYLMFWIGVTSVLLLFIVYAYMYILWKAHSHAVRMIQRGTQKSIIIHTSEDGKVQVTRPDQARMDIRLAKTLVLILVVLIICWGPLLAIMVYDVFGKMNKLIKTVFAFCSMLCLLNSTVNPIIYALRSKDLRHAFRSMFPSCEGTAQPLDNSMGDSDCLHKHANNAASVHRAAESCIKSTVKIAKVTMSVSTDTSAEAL

For `C[C@H]1CC[C@H]2[C@H](C1)c1c(O)cc(-c3ccccc3)cc1OC2(C)C` [11A, (6aS,9S,10aS)-6,6,9-Trimethyl-3-phenyl-6a,7,8,9,10,10a-hexahydro-6H-benzo[c]chromen-1-ol], the inhibition at 10 µM was 34.3% at human CB1 receptor [1] and 57.3% on human CB2 receptor [2]. For the same compound, the affinity on human CB2 receptor [2] corresponds to a Ki of 1570 ± 836 nM. In addition, the IC50 on human CB2 receptor [2] (setting [6]) was at most 3200 nM; at human CB2 receptor [2] (setting [7]), 3150 ± 1670 nM.

Take `C[C@H]1CC[C@H]2[C@H](C1)c1c(O)cc(-c3ccc4c(c3)OCO4)cc1OC2(C)C` [11B, (6aS,9S,10aS)-3-(Benzo[d][1,3]dioxol-5-yl)-6,6,9-trimethyl-6a,7,8,9,10,10a-hexahydro-6H-benzo[c]chromen-1-ol]: at human CB1 receptor [1], the inhibition at 10 µM was 30.8%. Also, at human CB2 receptor [2], the inhibitory constant (Ki) was 117 ± 11.7 nM and the inhibition at 10 µM stood at 67%. Also, the 50% inhibitory concentration (IC50) at human CB2 receptor [2] (setting [6]) is at most 3200 nM.

Turning to `C[C@H]1CC[C@H]2[C@H](C1)c1c(O)cc(-c3ccc(C#N)cc3)cc1OC2(C)C` [11C, 4-((6aS,9S,10aS)-1-Hydroxy-6,6,9-trimethyl-6a,7,8,9,10,10a-hexahydro-6H-benzo[c]chromen-3-yl)benzonitrile], the inhibition at 10 µM on human CB1 receptor [1] is -7.02%; at human CB2 receptor [2] it was 22.1%.

Regarding `C[C@H]1CC[C@H]2[C@H](C1)c1c(O)cc(-c3ccoc3)cc1OC2(C)C` [11D, (6aS,9S,10aS)-3-(Furan-3-yl)-6,6,9-trimethyl-6a,7,8,9,10,10a-hexahydro-6H-benzo[c]chromen-1-ol], the inhibition at 10 µM on human CB1 receptor [1] came out at 34%; at human CB2 receptor [2], 44.4%.

As to `CCCCCC/C=C/c1cc(O)c2c(c1)OC(C)(C)[C@H]1CC[C@H](C)C[C@H]21` [11E, (6aS,9S,10aS)-6,6,9-Trimethyl-3-((E)-oct-1-en-1-yl)-6a,7,8,9,10,10a-hexahydro-6H-benzo[c]chromen-1-ol], at human CB1 receptor [1], the IC50 was found to be 684 ± 326 nM; the affinity, expressed as Ki, was 342 ± 95.8 nM; the inhibition at 10 µM is 66.8%. On human CB2 receptor [2], the affinity, expressed as Ki, was 573 ± 106 nM and the inhibition at 10 µM is 50.4%. The compound further came in with an IC50 on human CB2 receptor [2] (setting [6]) of at most 3200 nM. This compound also returned an IC50 at human CB2 receptor [2] (setting [7]) of 1150 ± 212 nM. Further, at human CB1 receptor [3], the EC50 turned out to be 239 ± 68 nM and the “functional behavior at CB1” value is recorded as “agonist”.

For `C[C@H]1CC[C@H]2[C@H](C1)c1c(O)cc(/C=C/c3ccc(C(F)(F)F)cc3)cc1OC2(C)C` [11F, (6aS,9S,10aS)-6,6,9-Trimethyl-3-((E)-4-(trifluoromethyl)styryl)-6a,7,8,9,10,10a-hexahydro-6H-benzo[c]chromen-1-ol], the values for the inhibition at 10 µM on human CB1 receptor [1] and at human CB2 receptor [2] were 43.2% and 23.9%, respectively.

In the case of `C[C@H]1CC[C@H]2[C@H](C1)c1c(O)cc(/C=C/c3ccc(Cl)cc3)cc1OC2(C)C` [11G, (6aS,9S,10aS)-3-((E)-4-Chlorostyryl)-6,6,9-trimethyl-6a,7,8,9,10,10a-hexahydro-6H-benzo[c]chromen-1-ol], the inhibition at 10 µM on human CB1 receptor [1] came to 7.54%; at human CB2 receptor [2] it was 8.7%.

In the case of `C[C@H]1CC[C@H]2[C@H](C1)c1c(O)cc(-c3cccc4c3oc3ccccc34)cc1OC2(C)C` [11H, (6aS,9S,10aS)-3-(Dibenzo[b,d]furan-4-yl)-6,6,9-trimethyl-6a,7,8,9,10,10a-hexahydro-6H-benzo[c]chromen-1-ol], the figures for the inhibition at 10 µM at human CB1 receptor [1] and at human CB2 receptor [2] were 29.4% and 76.2%, respectively. Also, the Ki at human CB2 receptor [2] was found to be 63.7 ± 8.19 nM. In addition, the IC50 was at most 3200 nM on human CB2 receptor [2] (setting [6]) and 127 ± 16.4 nM at human CB2 receptor [2] (setting [7]). The compound also returned an EC50 at human CB2 receptor [4] (EC50 GTPγS CB2, duplicate) of 5730 ± 3290 nM. Also, the “functional behavior at CB2” value on human CB2 receptor [4] is “agonists”.

Consider `C[C@H]1CC[C@H]2[C@H](C1)c1c(O)cc(-c3ccc(Oc4ccccc4)cc3)cc1OC2(C)C` [11I, (6aS,9S,10aS)-6,6,9-Trimethyl-3-(4-phenoxyphenyl)-6a,7,8,9,10,10a-hexahydro-6H-benzo[c]chromen-1-ol], for which the inhibition at 10 µM was found to be 34.4% on human CB1 receptor [1] and 16.3% at human CB2 receptor [2].

For the compound `C[C@H]1CC[C@H]2[C@H](C1)c1c(O)cc(-c3csc4ccccc34)cc1OC2(C)C` [11J, (6aS,9S,10aS)-3-(Benzo[b]thiophen-3-yl)-6,6,9-trimethyl-6a,7,8,9,10,10a-hexahydro-6H-benzo[c]chromen-1-ol], on human CB1 receptor [1], the half-maximal inhibitory concentration (IC50) is above 2000 nM, the Ki was above 1000 nM and the inhibition at 10 µM was 56.4%. At human CB2 receptor [2], the affinity, expressed as Ki, was 40.2 ± 2.91 nM and the inhibition at 10 µM was found to be 70.4%. For the same compound, on human CB2 receptor [2] (setting [6]), the IC50 is at most 3200 nM. Also, the half-inhibitory concentration (IC50) on human CB2 receptor [2] (setting [7]) is 80.4 ± 5.82 nM. For the same compound, at human CB1 receptor [3], the EC50 worked out at 1470 ± 708 nM and the “functional behavior at CB1” value is reported as “agonists”. Moreover, at human CB2 receptor [4], the “functional behavior at CB2” value is on record as “agonists”.

Regarding `C[C@H]1CC[C@H]2[C@H](C1)c1c(O)cc(-c3cc(C(F)(F)F)cc(C(F)(F)F)c3)cc1OC2(C)C` [11K, (6aS,9S,10aS)-3-(3,5-Bis(trifluoromethyl)phenyl)-6,6,9-trimethyl-6a,7,8,9,10,10a-hexahydro-6H-benzo[c]chromen-1-ol], the inhibition at 10 µM was -26.7% at human CB1 receptor [1] and 11.2% at human CB2 receptor [2].

For `CCCCCc1cc(O)c2c(c1)OC(C)(C)[C@@H]1CCC(C)=C[C@@H]21` [dronabinol], the “potency relative to the (+)-trans-isomer of Δ9-THC” value in assay [5] is given as 6–100 times.
